# High-throughput results deposited in PubChem by several laboratories.
# Rows were chosen to be rich in hits. Some 2.1% of all compounds tested hit in one or more screens of this group.
# UCH37 DUB inh – blocks the human deubiquitinase UCH37; purified proteasome/UCH37, Ub-AMC cleavage fluorescence; inhibition, % (no concentration beside the values); 330,000 compounds, 0.33% hits; AID 588478;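 active = mean inhibition over replicate wells above about 20%, limit read from the data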;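 also: 0% = compound-free wells with enzyme and 100% = wells lacking proteasome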
#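 System: Proteasome-associated human UCH37 deubiquitinase; Input: 0.15 nM proteasome in added enzyme buffer; Also added: Ub-AMC substrate from 1 µM stock; Incubation: 30 min compound-proteasome preincubation then 25 min substrate reaction, room temperature; Detection: fluorescence, ex 355 nm, em 460 nm; Read-out: % inhibition of Ub-AMC cleavage fluorescence; Benchmarks: no-proteasome and no-compound wells.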
# HKDC1 inhibitor – blocks human hexokinase HKDC1 activity; recombinant HKDC1, G6PDH/diaphorase resazurin coupled fluorescence; inhibition, % at 20 µM; 340,000 compounds, 0.16% hits;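 active = inhibition above about 35% when tested at 20 µM, limit read from the data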;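 also: plate controls were DMSO wells with enzyme for no effect and DMSO wells lacking enzyme for full effect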
# Target sequence (Q2TB90 whole entry, looked up): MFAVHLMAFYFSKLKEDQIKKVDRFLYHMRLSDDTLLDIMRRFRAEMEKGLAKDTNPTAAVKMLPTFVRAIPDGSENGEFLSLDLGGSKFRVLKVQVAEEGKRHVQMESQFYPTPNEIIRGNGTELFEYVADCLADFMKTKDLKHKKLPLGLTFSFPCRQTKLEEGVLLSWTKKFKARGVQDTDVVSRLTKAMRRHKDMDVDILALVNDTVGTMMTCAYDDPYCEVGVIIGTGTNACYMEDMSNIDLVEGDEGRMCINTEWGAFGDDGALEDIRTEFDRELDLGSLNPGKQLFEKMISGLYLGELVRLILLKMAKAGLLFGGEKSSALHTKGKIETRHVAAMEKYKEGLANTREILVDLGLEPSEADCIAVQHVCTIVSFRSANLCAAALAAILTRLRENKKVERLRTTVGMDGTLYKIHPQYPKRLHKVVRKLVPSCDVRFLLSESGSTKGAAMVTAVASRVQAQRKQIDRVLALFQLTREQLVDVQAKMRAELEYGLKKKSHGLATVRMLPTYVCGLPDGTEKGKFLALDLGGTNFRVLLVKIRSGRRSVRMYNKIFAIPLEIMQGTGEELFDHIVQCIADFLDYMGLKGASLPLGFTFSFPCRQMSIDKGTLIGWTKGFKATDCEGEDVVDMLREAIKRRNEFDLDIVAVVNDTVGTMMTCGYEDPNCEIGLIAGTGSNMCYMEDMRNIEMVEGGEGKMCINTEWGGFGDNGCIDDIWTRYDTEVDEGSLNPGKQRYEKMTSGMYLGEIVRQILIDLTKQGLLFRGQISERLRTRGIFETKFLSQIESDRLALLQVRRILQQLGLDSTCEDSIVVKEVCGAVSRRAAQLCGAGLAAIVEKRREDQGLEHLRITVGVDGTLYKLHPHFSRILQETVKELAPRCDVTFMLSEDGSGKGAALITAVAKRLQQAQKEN
#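 Test system: recombinant HKDC1 (HK5) hexokinase enzyme, produced in-house; Amount: enzyme 5 µg/mL final; Buffer or medium: Tris pH 8.0 buffer with MgCl2, Tween-20, BSA, BME; Reagent: glucose and ATP substrates; Doses: 20 µM test compound, 1% DMSO; Incubation: 90 min reaction incubation at room temperature, dark; Detection: resorufin fluorescence at 613 nm.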
# PfG6PD inh – PfG6PD (Plasmodium falciparum) enzyme inhibition; PfGluPho enzyme, NADPH resazurin-diaphorase fluorescence; inhibition, % at 20 µM; 350,000 compounds, 0.78% hits; AID 504690;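 active = inhibition reaching at least a set limit at 20 µM in the primary screen, cut at about 59% in these data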;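 also: 0% = DMSO wells with substrate and 100% = DMSO wells lacking glucose-6-phosphate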
# B2AR ag – activates human beta-2 adrenergic receptor causing internalization. 340,000 compounds, 0.43% hits. Am2.2-beta2AR cells, FAP receptor internalization, flow cytometry. response, % (concentration not given with the values). AID 504454;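 active = response above a set limit, near 3 SD of response in nonfluorescent compounds, cut at about 42% in these data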
# Cardio protect – modulators protecting cardiomyocytes from myocardial damage | H9c2 cardiomyocytes, H2O2 injury protection, ATPLite, 2 h | protection from H2O2 cell death, % at 20 µM | 360,000 compounds, 0.63% hits | AID 588492;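 active = compounds giving at least 50% protection of heart cells from peroxide-induced death in the single-dose screen, raw or plate-pattern-corrected value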;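 also: 0% = DMSO wells with peroxide and 100% = DMSO wells without peroxide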
# aDG glyco up – increases alpha dystroglycan glycosylation; AID 624168; Pro5-aDG cells, alpha-DG glycosylation AlphaScreen (IIH6); 0% Pro5, 100% B10-LARGE cell signal; 360,000 compounds, 0.22% hits; activation, % at 10 µM;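 active = activation of at least 8% versus controls, or a plate z-score of at least 8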;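 also: Pro5 are CHO cells carrying HIG-tagged alpha-DG that lacks glycosylation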
# * hit, by the source's call; i = inactive; nt = no result given.
SMILES,UCH37 DUB inh,HKDC1 inhibitor,PfG6PD inh,B2AR ag,Cardio protect,aDG glyco up
CCC(C)S(=O)(=O)c1snnc1C (stereo not given),30.8*,-9.5,-5.0,4.4,-4.4,0.0
O=c1nccc(Nc2ccccc2)[nH]1,8.3,-3.5,-2.4,-1.0,0.5,0.0
CCOc1ccccc1N(CC(=O)NN=Cc1cc(Br)ccc1OC)S(C)(=O)=O,3.4,nt,nt,nt,nt,nt
O=C(NN=Cc1ccc(-c2ccccc2[N+](=O)[O-])o1)c1cncc(Br)c1,7.7,nt,nt,nt,nt,nt
COc1ccc(OC)c(Nc2nc(-c3cccs3)cs2)c1,2.2,-5.8,30.9,1.7,-5.8,0.2
Cc1ccc(NC(=O)CCc2ccccc2)cc1S(=O)(=O)N1CCOCC1,0.3,-2.8,-13.1,-4.5,5.6,0.2
CCc1ccc2c(c1)/C(=C/C(=O)c1cccs1)C(=O)N2,0.0,7.1,47.4,78.1*,-16.4,-0.6
Cn1c2c(c(=O)n(C)c1=O)C(c1ccc(Br)cc1)Nc1ccccc1O2 (stereo not given),0.9,-1.0,-3.2,-8.2,50.6*,0.6
CN1CCC(N(C)C(=O)CCc2nc3ccccc3c(=O)[nH]2)CC1,2.1,12.8,4.0,0.3,77.6*,0.4
O=C(CSc1n[nH]c(-c2cccnc2)n1)Nc1ccccc1,-1.3,-4.9,12.5,-2.1,-4.0,-0.1
Cc1ccc2ccc(C(Nc3ccccn3)c3ccccc3)c(O)c2n1 (stereo not given),4.3,-22.1,-16.4,6.4,87.8*,0.2
O=C(NCc1ccccn1)C(=NO)c1ccccc1,6.0,nt,nt,nt,nt,nt
COc1cc(/C=C/c2nc(-c3ccccc3O)n[nH]2)cc(OC)c1OC,-2.1,-12.7,5.0,11.1,65.6*,-0.2
COc1ccccc1Nc1cc2cc(Br)ccc2c(=O)[nH]1,20.7*,5.1,4.0,-4.4,0.2,-0.1
CSc1ccccc1NC(=O)Cn1ccsc1=N,0.0,-7.4,4.2,4.8,4.7,0.1
O=C(O)c1ccccc1NC(c1ccccc1)c1ccc2cccnc2c1O (stereo not given),nt,-14.7,-11.8,-1.9,58.9*,0.2
O=C(C1=C(O)C(=O)N(CCN2CCOCC2)C1c1ccc(F)cc1)c1cc2ccccc2o1 (stereo not given),9.6,-0.6,-36.7,75.3*,2.2,-0.6
Cc1c(NC(=O)c2cc(-c3cccs3)nc3ccccc23)c(=O)n(-c2ccccc2)n1C,-12.8,-7.5,2.6,10.2,17.9,0.2
COc1cc(C(=O)NCC(=O)NN=C/C(C)=C\c2ccccc2)cc(OC)c1OC,2.7,nt,nt,nt,nt,nt
CCOc1ccc(C(=O)NN=Cc2cc([N+](=O)[O-])cs2)cc1,7.6,nt,nt,nt,nt,nt
Cc1ccc(OCC(=O)NN=Cc2cn(C)c3ccccc23)cc1,4.8,nt,nt,nt,nt,nt
Cc1c(/C=C/C(=O)c2ccccc2)cnn1C,0.3,0.1,9.4,-4.4,-6.4,-0.1
C/C(=N\NC(=O)CN(c1ccccc1)S(C)(=O)=O)c1ccccc1O,nt,-9.4,-26.6,16.0,59.2*,1.4
O=C(NN=Cc1cccc2ccccc12)C(=O)N1CCCC1,5.1,nt,nt,nt,nt,nt
NC(=O)CSc1nc2cc(S(=O)(=O)N3CCOCC3)ccc2o1,1.0,-6.0,54.6,-1.7,5.1,0.1
SMILES,UCH37 DUB inh,HKDC1 inhibitor,PfG6PD inh,B2AR ag,Cardio protect,aDG glyco up
COc1cccc(C=NNC(=O)CNC(=O)c2ccncc2)c1O,2.2,nt,nt,nt,nt,nt
COc1cc(/C=N/N2CCCCC2)cc([N+](=O)[O-])c1O,nt,3.4,-2.8,-0.8,4.1,-0.1
COc1cc(/C=N/NC(=O)c2cccnc2)ccc1OS(=O)(=O)c1cc(C)ccc1C,nt,-3.2,27.1,34.1,62.3*,0.4
COc1cc(/C=C2\C(=O)NN(c3ccc(C)cc3)C2=O)cc([N+](=O)[O-])c1O,16.0,17.4,0.0,-0.6,-1.9,0.7
O=C1c2ccccc2NC(c2ccc(Cl)cc2Cl)N1O (stereo not given),-1.5,-15.2,-35.7,12.7,60.6*,0.9
CC1(c2ccccc2)NC(=O)N(CC(=O)Nc2nc(-c3ccccn3)cs2)C1=O (stereo not given),0.0,-0.7,33.6,0.2,47.4,1.1
Cc1n[nH]c(=S)n1N=Cc1ccccc1OCc1ccc(Cl)cc1,2.4,nt,nt,nt,nt,nt
CC(=NNC(=O)c1ccncc1)c1ccccc1O,9.1,-1.0,-40.3,0.3,49.0,1.3
Cc1c(NC(=O)Cn2[nH]c(=O)c3ccccc3c2=O)c(=O)n(-c2ccccc2)n1C,-1.0,-5.7,5.1,-8.2,64.3*,-0.2
COc1ccc2nc(C)cc(N/N=C/c3ccccc3)c2c1,nt,3.0,22.4,47.4*,-21.9,-0.4
CN(CC(=O)Nc1c(Cl)cccc1Cl)C(=O)Cn1[nH]c(=O)c2ccccc2c1=O,2.6,-3.6,6.3,-0.6,75.9*,0.1
O=C1C2C3C=CC(C3)C2C(=O)N1c1cccc(N2C(=O)C3C4C=CC(C4)C3C2=O)n1 (stereo not given),-0.2,-11.2,-4.5,-7.6,-0.3,0.1
O=C(c1cc2nc(-c3ccccc3)cc(-c3ccccc3)n2n1)N1CCCC1,-147.0,2.1,8.9,-24.8,27.4,1.1
CCOC(=O)N1CCN(C(=O)C2CCN(C(=O)c3ccccc3C)CC2)CC1,nt,-0.4,117.3*,48.7*,-20.1,-0.5
Cc1cc(NC(c2ccc(Cl)cc2)c2ccc3cccnc3c2O)no1 (stereo not given),-0.1,-31.6,-8.8,2.9,58.1*,1.6
CC1=NN(C(=O)CSCc2ccccc2)C(O)(c2ccc(F)cc2)C1 (stereo not given),21.8*,-10.3,-15.6,0.6,5.5,-0.1
CCCCOC(=O)c1cc(-c2ccc(C=Nn3cnnc3)o2)ccc1Cl,-90.7,nt,nt,nt,nt,nt
CCOc1ccc(N=Nc2c(=O)[nH]n3c(=O)c4c([nH]c23)CCCC4)cc1,24.6*,22.7,-24.9,6.5,12.2,-0.1
CC1Cc2ccccc2N1C(=S)NC(=O)c1ccc(Cl)cc1Cl (stereo not given),1.7,-3.0,-5.2,5.9,12.4,-0.1
Cc1ccc(C=NNC(=O)CN(Cc2ccccc2)S(=O)(=O)c2ccc3c(c2)OCCO3)cc1,4.8,nt,nt,nt,nt,nt
CN(c1ccccc1)S(=O)(=O)c1ccc(NC(=O)c2nc(S(C)(=O)=O)ncc2Cl)cc1,nt,12.4,45.0,89.5*,-15.4,-0.2
O=C(Nc1ccc(Cl)cc1Cl)c1cccc(N2C(=O)C=CC2=O)c1,1.0,-6.9,112.9*,70.6*,-19.2,-0.2
Cc1ccc(SCc2cc(=O)[nH]c(N3CCN(C)CC3)n2)cc1,27.5*,-5.2,8.6,-3.1,-8.0,-0.3
CCOC(=O)c1sc(N2N=C(C)/C(=C\c3ccc(OCC(=O)OC)cc3)C2=O)nc1C,-0.9,2.8,-6.7,23.6,58.1*,0.0
CC(C)(C)S(=O)(=O)N1C[C@@H]2CC/C=C\C/C(c3ccccc3)=C\2[C@H]1CCO,20.5*,-3.8,13.4,-2.7,-1.8,-0.3
O=C(CSc1ccc(-c2ccccn2)nn1)N1CCCc2ccccc21,4.4,-7.4,10.5,1.3,52.3*,0.3
O=C(COc1ccc(C=NNC(=O)c2ccncc2)cc1)Nc1ccccc1,-88.8,nt,nt,nt,nt,nt
COc1cccc(C=NN2CCN(Cc3ccccc3)CC2)c1O,5.0,nt,nt,nt,nt,nt
CCOC(=O)c1c(NC(=O)C2CCCO2)sc(C(N)=O)c1C (stereo not given),2.2,-12.2,-8.3,9.2,7.7,-0.4
COCCn1ccc2c(OCC(=O)Nc3ccccc3OC)cccc2c1=O,-5.7,-1.3,13.0,20.9,53.8*,-0.3
